Key:
[1] = Cytotoxicity against HFF assessed as cell proliferation after 96 hrs by alamar blue reduction assay; format: cell-based; details: human, HFF cells
In short: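 Non-specific toxicity to HFF host cells was measured by Alamar Blue reduction as a quantitative read-out of cell proliferation, with the CC50 derived.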

[2] = system: Toxoplasma gondii; assay: Antiparasitic activity against Toxoplasma gondii RH tachyzoite expressing beta-galactosidase assessed as inhibition of tachyzoite invasion into human foreskin fibroblast host cells after 96 hrs by colorimetric microtitre assay; format: functional, organism-based
In short: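 Invasion of HFF host cells by a recombinant T. gondii strain carrying bacterial β-galactosidase was judged indirectly from parasite growth inhibition in a colorimetric microtiter format.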

[3] = biological target: Receptor-interacting serine/threonine-protein kinase 3 (Homo sapiens, UniProt Q9Y572); assay: Inhibition of full length human GST-tagged RIPK3 expressed in Spodoptera frugiperda Sf9 cells after 30 mins by scintillation and luminescence counting method in the presence of [gamma-33P]ATP
[4] = Selectivity ratio of IC50 for porcine brain GSK-3 alpha/beta to IC50 for wild type recombinant Toxoplasma gondii CDPK1
[5] = Selectivity ratio of IC50 for human recombinant CDK5/P25 expressed in Escherichia coli to IC50 for wild type recombinant Toxoplasma gondii CDPK1; format: cell-free
[6] = biological target: Cyclin-dependent kinase 5/CDK5 activator 1 (Homo sapiens, UniProt Q00535); assay: Inhibition of human recombinant CDK5/P25 expressed in Escherichia coli using histone H1 substrate after 30 mins by scintillation and luminescence counting method in presence of [gamma-33P]ATP
[7] = biological target: Glycogen synthase kinase-3 (Sus scrofa, UniProt B2LUN4+I6LNT8); assay: Inhibition of porcine brain GSK-3 alpha/beta using GS-1 substrate after 30 mins by scintillation and luminescence counting method in the presence of [gamma-33P]ATP
[8] = Inhibition of porcine brain CK1-delta/epsilon using CKS peptide substrate after 30 mins by scintillation and luminescence counting method in presence of [gamma-33P]ATP; parameters: species or system Sus scrofa
[9] = biological target: T1, Serine/threonine-protein kinase haspin (Homo sapiens, UniProt Q8TF76); assay: Inhibition of human recombinant haspin kinase domain expressed in Escherichia coli BL21-KRX using histone H3 (1 to 21) peptide substrate after 30 mins by scintillation and luminescence counting method in the presence of [gamma-33P]ATP
T1 sequence (Q8TF76 whole entry): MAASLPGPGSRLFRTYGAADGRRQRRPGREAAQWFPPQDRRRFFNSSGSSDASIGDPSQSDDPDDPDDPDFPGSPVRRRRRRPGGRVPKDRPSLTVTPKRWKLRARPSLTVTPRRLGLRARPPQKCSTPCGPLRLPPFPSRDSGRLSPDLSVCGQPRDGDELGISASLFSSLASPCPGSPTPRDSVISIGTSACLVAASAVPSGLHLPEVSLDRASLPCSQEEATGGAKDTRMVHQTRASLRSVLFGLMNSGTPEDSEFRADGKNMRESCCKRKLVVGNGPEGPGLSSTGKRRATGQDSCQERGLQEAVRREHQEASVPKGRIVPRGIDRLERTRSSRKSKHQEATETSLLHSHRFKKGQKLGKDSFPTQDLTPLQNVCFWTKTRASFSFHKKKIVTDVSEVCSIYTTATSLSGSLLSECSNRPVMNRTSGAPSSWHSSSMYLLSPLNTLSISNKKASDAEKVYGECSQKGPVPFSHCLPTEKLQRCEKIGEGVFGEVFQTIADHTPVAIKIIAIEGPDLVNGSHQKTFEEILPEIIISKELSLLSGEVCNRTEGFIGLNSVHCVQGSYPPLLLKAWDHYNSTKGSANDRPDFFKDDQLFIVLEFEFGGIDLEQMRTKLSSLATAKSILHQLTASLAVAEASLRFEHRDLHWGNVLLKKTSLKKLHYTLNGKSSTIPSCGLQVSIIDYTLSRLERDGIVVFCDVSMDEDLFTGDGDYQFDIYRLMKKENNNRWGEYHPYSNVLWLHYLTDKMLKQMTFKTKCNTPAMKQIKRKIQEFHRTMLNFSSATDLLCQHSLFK

[10] = Inhibition of wild type recombinant Toxoplasma gondii CDPK1 using syntide-2 substrate after 30 mins by Kinase-Glo luminescent assay
[11] = Selectivity ratio of IC50 for full length human GST-tagged RIPK3 expressed in Spodoptera frugiperda Sf9 cells to IC50 for wild type recombinant Toxoplasma gondii CDPK1
[12] = Selectivity ratio of IC50 for porcine brain CK1-delta/epsilon to IC50 for wild type recombinant Toxoplasma gondii CDPK1
[13] = Selectivity ratio of IC50 for human recombinant haspin kinase domain expressed in Escherichia coli BL21-KRX to IC50 for wild type recombinant Toxoplasma gondii CDPK1; format: cell-free
[14] = Lipophilicity, log P of the compound; format: physicochemical; details: octanol/water

Cyclin-dependent kinase 5/CDK5 activator 1, sequence (Q00535 whole entry): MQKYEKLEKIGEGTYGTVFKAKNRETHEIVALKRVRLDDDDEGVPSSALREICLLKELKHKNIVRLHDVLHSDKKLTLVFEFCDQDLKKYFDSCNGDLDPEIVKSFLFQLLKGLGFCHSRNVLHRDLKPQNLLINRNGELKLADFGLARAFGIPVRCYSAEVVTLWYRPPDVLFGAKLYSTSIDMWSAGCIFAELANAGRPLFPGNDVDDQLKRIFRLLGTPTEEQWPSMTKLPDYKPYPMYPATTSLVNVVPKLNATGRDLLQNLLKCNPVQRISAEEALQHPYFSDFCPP
Cyclin-dependent kinase 5/CDK5 activator 1, sequence (Q15078 whole entry, further chain): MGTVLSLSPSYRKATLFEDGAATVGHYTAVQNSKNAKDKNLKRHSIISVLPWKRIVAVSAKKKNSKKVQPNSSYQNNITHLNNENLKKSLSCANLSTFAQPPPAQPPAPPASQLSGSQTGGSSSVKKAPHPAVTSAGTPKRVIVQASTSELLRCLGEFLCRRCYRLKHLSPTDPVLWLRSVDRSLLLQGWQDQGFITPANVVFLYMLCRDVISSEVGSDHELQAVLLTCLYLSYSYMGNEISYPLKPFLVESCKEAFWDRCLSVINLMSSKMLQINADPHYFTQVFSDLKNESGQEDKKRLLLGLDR
Receptor-interacting serine/threonine-protein kinase 3, sequence (Q9Y572 whole entry): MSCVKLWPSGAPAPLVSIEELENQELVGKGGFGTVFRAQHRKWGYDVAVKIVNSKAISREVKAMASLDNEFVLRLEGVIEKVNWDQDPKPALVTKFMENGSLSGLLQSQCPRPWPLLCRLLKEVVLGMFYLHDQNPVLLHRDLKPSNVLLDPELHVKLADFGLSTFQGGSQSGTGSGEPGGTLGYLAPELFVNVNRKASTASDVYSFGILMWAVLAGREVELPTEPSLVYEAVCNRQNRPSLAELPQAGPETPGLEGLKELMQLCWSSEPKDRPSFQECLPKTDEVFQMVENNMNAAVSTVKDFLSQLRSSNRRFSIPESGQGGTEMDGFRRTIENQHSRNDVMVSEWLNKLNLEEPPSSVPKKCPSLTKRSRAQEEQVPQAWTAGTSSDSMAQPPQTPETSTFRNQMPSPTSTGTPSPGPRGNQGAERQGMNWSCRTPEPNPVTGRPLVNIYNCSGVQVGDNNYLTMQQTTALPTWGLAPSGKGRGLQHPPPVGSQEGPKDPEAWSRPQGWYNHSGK

| Structure (SMILES) | CC50 at 96 h [1] [µM] | EC50 [2] [µM] | IC50 [3] [µM] | Ratio IC50 [4] | Ratio IC50 [5] | IC50 [6] [µM] | IC50 [7] [µM] | IC50 [8] [µM] | IC50 [9] [µM] | IC50 [10] [µM] | Ratio IC50 [11] | Ratio IC50 [12] | Ratio IC50 [13] | logP [14] |
| --- | --- | --- | --- | --- | --- | --- | --- | --- | --- | --- | --- | --- | --- | --- |
| CCc1nc(N)nc(N)c1-c1ccc(Cl)cc1 [PYRIMETHAMINE] | > 50 | 0.34 |  |  |  |  |  |  |  |  |  |  |  |  |
| CN1CCN(c2ccc3nc(-c4cccc5c4OCO5)c(-c4ccncc4)n3n2)CC1 | 42.5 | 0.1 | 2.5 | > 380 | > 380 | > 10 | 5.4 | 0.37 | > 10 | 0.014 | > 100 | 25 | > 380 |  |
| CN1CCN(c2ccc3nc(-c4ccc5c(c4)OCCO5)c(-c4ccncc4)n3n2)CC1 | 7.6 | 0.49 | > 10 |  |  | > 10 | > 10 | ≥ 10 | > 10 | 0.11 |  |  |  | < 3 |
| CN1CCN(c2ccc3nc(-c4cccc(-c5cccs5)c4)c(-c4ccncc4)n3n2)CC1 | 6.7 | 1.42 | 0.27 |  |  | > 10 | 10 | 3.1 | > 10 | 0.37 |  |  |  | 5 |
| CN1CCN(c2ccc3nc(-c4ccc5ncsc5c4)c(-c4ccncc4)n3n2)CC1 | 17.5 | 1.66 | > 10 |  |  | > 10 | > 10 | 0.95 | > 10 | 0.4 |  |  |  |  |
| CN1CCN(c2ccc3nc(-c4ccc(-c5ccccc5)s4)c(-c4ccncc4)n3n2)CC1 | 6.8 | 3.07 | > 10 |  |  | > 10 | > 10 | > 10 | > 10 | 3.58 |  |  |  | 5 |
| CN1CCN(c2ccc3nc(-c4cccc5ccccc45)c(-c4ccncc4)n3n2)CC1 | 21.3 | 0.07 | 0.88 | > 1000 | > 1000 | > 10 | > 10 | 0.51 | > 10 | 0.008 | > 100 | 25 | > 1000 |  |
| CCOc1ccc2c(-c3nc4ccc(N5CCN(C)CC5)nn4c3-c3ccncc3)cccc2c1 | 7.6 | 1.71 | 1.7 |  |  | > 10 | > 10 | > 10 | > 10 | 0.91 |  |  |  | 5 |
| CN1CCN(c2ccc3nc(-c4cccc(-c5ccsc5)c4)c(-c4ccncc4)n3n2)CC1 | 6.3 | 0.61 | 0.3 |  |  | > 10 | 7.6 | ≥ 10 | > 10 | 0.5 |  |  |  | 5 |
| CN1CCN(c2ccc3nc(-c4ccc(C(=O)N5CCOCC5)cc4)c(-c4ccncc4)n3n2)CC1 | 14.1 | > 5 | > 10 |  |  | > 10 | > 10 | > 10 | > 10 | > 5 |  |  |  |  |
| CN1CCN(c2ccc3nc(-c4cccc5c4OCO5)c(-c4ccccc4)n3n2)CC1 | 21.9 | 1.9 | > 10 |  |  | > 10 | 2.2 | ≥ 10 | > 10 | 5.4 |  |  |  |  |
| COc1ccc2c(-c3nc4ccc(N5CCN(C)CC5)nn4c3-c3ccncc3)cccc2c1 | 20.9 | 2.21 | 1.2 |  |  | > 10 | > 10 | > 10 | > 10 | 0.5 |  |  |  |  |
| CN1CCN(c2ccc3nc(-c4cccc(C(=O)N5CCOCC5)c4)c(-c4ccncc4)n3n2)CC1 | 6.4 | > 5 | > 10 |  |  | > 10 | > 10 | > 10 | 3.9 | 3.05 |  |  |  | < 3 |
| CC1CN(c2ccc3nc(-c4cccc5c4OCO5)c(-c4ccncc4)n3n2)CC(C)N1C (configuration not stated) | > 50 | 0.63 |  |  |  |  |  |  |  | 0.63 |  |  |  |  |
| CN1CCN(c2ccc3nc(-c4cccc5c4OCO5)c(-c4cccnc4)n3n2)CC1 | 35.9 | > 5 | > 10 |  |  | > 10 | > 10 | > 10 | > 10 | 6.5 |  |  |  |  |
| COc1cccc(-c2nc3ccc(N4CCN(C)CC4)nn3c2-c2ccncc2)c1 | 38 | 0.05 | ≥ 10 |  |  | > 10 | 8.8 | 0.4 | > 10 | 0.009 |  |  |  |  |
| c1cc2c(c(-c3nc4cccnn4c3-c3ccncc3)c1)OCO2 | 8.2 | 1.28 | 5.5 |  |  | > 10 | 3.5 | 2.4 | > 10 | 0.22 |  |  |  | 5 |
| CN1CCN(c2ccc3nc(-c4ccc5c(c4)OCO5)c(-c4ccncc4)n3n2)CC1 | 17.5 | 0.63 | 7.6 |  |  | > 10 | > 10 | 0.15 | > 10 | 0.15 |  |  |  |  |
| CN1CCN(c2ccc3nc(-c4cccc(-c5ccccc5)c4)c(-c4ccncc4)n3n2)CC1 | 10.9 | 1 | 0.45 |  |  | > 10 | > 10 | > 10 | > 10 | 0.44 |  |  |  |  |
| CN1CCN(c2ccc3nc(-c4cccc5c4OCO5)c(-c4ccncc4)n3c2)CC1 | > 50 | > 5 | > 10 |  |  | > 10 | > 10 | > 10 | > 10 | 0.85 |  |  |  |  |
| CN1CCN(c2ccc3nc(-c4ccc(-c5ccccc5)cc4)c(-c4ccncc4)n3n2)CC1 | 13.7 | > 5 | > 10 |  |  | > 10 | > 10 | > 10 | > 10 | 3.43 |  |  |  |  |
| CN1CCN(c2ccc3nc(-c4cccc5c4OCCO5)c(-c4ccncc4)n3n2)CC1 | > 50 | 0.94 | > 10 |  |  | > 10 | > 10 | 2 | > 10 | 1.23 |  |  |  |  |

Source: ChEMBL document CHEMBL3734718, “Development of new highly potent imidazo[1,2-b]pyridazines targeting Toxoplasma gondii calcium-dependent protein kinase 1” (Eur J Med Chem, 2015)
